The list is not random: actives were taken first. Their share in the collection is about 1%.
HMGR II inh: inhibitors of E. faecalis class II HMGR, primary screen, biochemical, Enterococcus faecalis. purified E. faecalis HMGR, NADPH absorbance 340 nm kinetic. AID 1066, 2008. 0.41% of 190,000 active. inhibition, % at 10 µM. HMG-CoA reductase (Enterococcus faecalis, mvaE);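 active = inhibition above a set limit, the median over all tested compounds plus 3 SD, cut at about 9.5% in these data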;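 also: enzyme runs in reverse so mevalonate oxidation gives rising NADPH absorbance; 0% = complete reaction with DMSO and 100% = background rate lacking mevalonate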
Rad51 HR inh: human RAD51 strand exchange inhibitors, primary screen, biochemical, fluorescence. hRad51 DNA strand exchange, fluorescence dequenching. inhibition, % at 10 µM. 0.085% of 200,000 active. DNA repair protein RAD51 homolog 1 (Homo sapiens), Q06609;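 active = inhibition above 40% at the single screening dose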;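 also: 0% = DMSO control wells and 100% = blanks with heterologous ssDNA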
Target sequence (Q06609 whole entry, looked up): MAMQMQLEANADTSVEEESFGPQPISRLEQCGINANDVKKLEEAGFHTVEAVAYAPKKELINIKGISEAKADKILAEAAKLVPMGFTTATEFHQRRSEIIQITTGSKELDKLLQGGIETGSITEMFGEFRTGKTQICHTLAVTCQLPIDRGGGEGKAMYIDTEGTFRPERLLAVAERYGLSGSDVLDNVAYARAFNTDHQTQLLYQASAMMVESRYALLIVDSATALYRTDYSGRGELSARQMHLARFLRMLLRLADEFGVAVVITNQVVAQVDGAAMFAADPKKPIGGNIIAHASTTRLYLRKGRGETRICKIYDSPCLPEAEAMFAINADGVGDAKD
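Assay system: Human Rad51 nucleoprotein filaments preassembled on unlabelled ssDNA | Reagent: Donor/quencher-labelled 47-bp dsDNA substrate | Doses: One concentration, 10 µM final | Times: 37 °C 15-min filament assembly, 30-min compound preincubation, 15-min exchange | Technique: Fluorescein emission 520 nm, excitation 485 nm | Benchmarks: Plate control and blank wells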
TNF death inh: inhibitors of TNF-alpha triggered necroptosis, primary screen, cell-based, Jurkat FADD-/-, single concentration. Jurkat FADD-/- TNF necroptosis rescue, ATP luminescence, 24 h; 0 = TNF only, 100 = no-TNF cells. activation (protection from cell death), % at 10 µM. 0.068% of 220,000 active. AID 463075, 2010;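 active = activation, meaning protection from cell death, of at least 50% relative to plate controls; inactive = activation below 50%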;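 also: necroptosis triggered by 40 ng/mL TNF-alpha added together with compound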
PERK inh: block of dimerizer-induced PERK translation repression, primary screen, PERK inhibitor project, CHO PERK-DD cells, SEAP luminescence, HTS. CHO PERK-DD fusion, SEAP luminescence translation reporter. AID 1416, 2008. Eukaryotic translation initiation factor 2-alpha kinase 3 (Homo sapiens), Q9NZJ5. inhibition, % at 5.6 µM. 0.17% of 220,000 active;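 active = inhibition above the mean inhibition of all tested compounds plus 3 SD, set separately per screening campaign, cut at about 2.9% in these data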;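 also: PERK kinase domain activated by AP20187 dimerizer at 100 nM; 0% = DMSO with dimerizer and 100% = rapamycin at 8.4 µM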
zVAD death inh: inhibitors of zVAD-triggered necroptosis, primary screen, L929 cells. L929 zVAD necroptosis rescue, ATP luminescence, 24 h; with zVAD 60 µM. viability rescue, % at 10 µM. 0.38% of 220,000 active;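 active = activation, scaled between plate controls, above about 75%, limit read from the data; inactive = activation under that limit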;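 also: 0% = zVAD with DMSO and 100% = DMSO alone without zVAD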
zVAD necrop conf: inhibitors of zVAD-triggered necroptosis in L929, confirmation, L929 cells, duplicate runs. shares compounds with zVAD death inh. L929 zVAD-induced necroptosis rescue, ATP luminescence, 24 h. activation (protection from necroptosis), % at 10 µM. 16% of 760 active. AID 463117, 2010;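 active = mean protection from necroptosis of at least 50% over duplicate tests; inactive = mean protection below 50%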;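 also: 0% = cells with zVAD alone and 100% = vehicle cells without zVAD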
Active calls of the source: *; · = not tested or not shown.

SMILES	HMGR II inh	Rad51 HR inh	TNF death inh	PERK inh	zVAD death inh	zVAD necrop conf
Cc1cc(=S)[nH]c(=S)[nH]1	·	14	1	1	0	·
COc1ccc(C(=O)Nc2ncc(C)s2)cc1S(=O)(=O)N1CCCC1	-5	-16	13	0	89*	2
COC(=O)c1ccc(/C=N/Nc2nc(C)c(C)s2)cc1	·	11	11	2	80*	2
COc1ccc(OCc2nnc(NC(=O)Nc3ccccc3F)s2)cc1	·	8	3	1	83*	5
COc1cccc(C2=NOC(C(=O)N3CCOCC3)C2)c1 (centres undefined)	0	1	2	1	0	·
Cc1ccc(N2CC(C(=O)O)CC2=O)cc1 (centres undefined)	5	3	1	1	3	·
Cc1cc(C)cc(NC(=O)Nc2ccc(N3CCCCC3)cc2)c1	·	-7	2	1	77*	34
O=C(O[C@H]1[C@H](Oc2ccccc2COC(=O)C2(O)C=CCCC2=O)O[C@H](CO)[C@@H](O)[C@@H]1O)c1ccccc1 (some centres undefined)	·	2	·	·	·	·
Nc1ncnc2oc(-c3ccco3)c(-c3ccco3)c12	-3	-13	-9	1	79*	36
Fc1ccc(CCNC(=S)Nc2ccc(F)c(Cl)c2)cc1	-3	22	-1	0	45	·
O=C(CCCc1c[nH]c2ccccc12)NCC1COc2ccccc2O1 (centres undefined)	0	·	-1	0	0	·
CN=C1S/C(=C\c2cn(CC(=O)OC)c3ccccc23)C(=O)N1C	-12	-15	1	0	75*	0
CN(C)c1ccc(/C=N\NC(=O)c2cccc3cc[nH]c23)cc1	·	9	-8	-1	2	·
Nc1ccc(-n2cnc3cc([N+](=O)[O-])ccc32)cc1	6	8	0	0	78*	42
CC1CCCN(Cc2c(O)ccc3c(=O)c(-c4nc5ccccc5s4)c(N)oc23)C1 (centres undefined)	-3	-9	-4	-1	78*	38
N#Cc1c(N)n[nH]c1-c1cc2c([nH]1)CCCC2	-4	-6	11	1	88*	45
COc1cccc(CC2CC(=O)N(c3ccc4c(C)cc(=O)oc4c3)C2=O)c1 (centres undefined)	-2	12	1	0	1	·

Screens (PubChem BioAssay)
